# Experimental data as given in ChEMBL document CHEMBL4334460, “Madecassic Acid Derivatives as Potential Anticancer Agents: Synthesis and Cytotoxic Evaluation” (2019).
# Calls of active or inactive are those of the source. The calls are words filed in the database; no cut-off is given here.
# Tests used:
# [1] = test system: CCRF-CEM; assay: Antiproliferative activity against human CCRF-CEM cells assessed as cell growth at 10 uM after 48 hrs by sulforhodamine B assay relative to control; assay type: functional; details: pooled result: one value given for 60 cell lines, strains, targets or settings, read-out: Activity
# In short: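 NCI-60 one-dose screen: cells exposed to test compound at a single 10 μM concentration, viability after 48 h read by sulforhodamine B staining; value is growth percent versus negative control, with a time-zero cell control used to determine total cell growth.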
# [2] = test system: CCRF-CEM; assay: Antiproliferative activity against human CCRF-CEM cells assessed as growth inhibition after 48 hrs by sulforhodamine B assay; assay type: functional; details: pooled result: one value given for 58 cell lines, strains, targets or settings
# [3] = test system: COLO 205; assay: Antiproliferative activity against human COLO205 cells assessed as growth inhibition after 48 hrs by sulforhodamine B assay; assay type: functional; details: COLO 205, 48 h
# [4] = test system: HCT-15; assay: Antiproliferative activity against human HCT15 cells assessed as growth inhibition after 48 hrs by sulforhodamine B assay; assay type: functional; details: HCT-15, 48 h
# [5] = test system: SK-MEL-5; assay: Antiproliferative activity against human SK-MEL-5 cells assessed as growth inhibition after 48 hrs by sulforhodamine B assay; assay type: functional; details: SK-MEL-5, 48 h
# [6] = test system: UACC-257; assay: Antiproliferative activity against human UACC257 cells assessed as growth inhibition after 48 hrs by sulforhodamine B assay; assay type: functional; details: UACC-257, 48 h
# In short: (§1)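 NCI-60 five-dose follow-up, run only when the one-dose screen indicated activity. Doses 100 μM down to 0.01 μM in log steps (0.01, 0.1, 1, 10, 100 μM). 48 h incubation with sulforhodamine B read-out. A time-zero cell control allowed calculation of GI50 from % growth vs concentration dose–response curves.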
# [7] = test system: UO-31; assay: Antiproliferative activity against human UO31 cells assessed as growth inhibition after 48 hrs by sulforhodamine B assay; assay type: functional; details: UO-31, 48 h; in short: as §1
# [8] = Selectivity ratio of GI50 for human NCI-H226 cells to GI50 for human NCI-H460 cells; assay type: functional
# [9] = Selectivity ratio of GI50 for human Hs 578T cells to GI50 for human MCF7 cells; assay type: functional
# [10] = Selectivity ratio of GI50 for human Hs 578T cells to GI50 for human T47D cells; assay type: functional
# [11] = Selectivity ratio of GI50 for human Hs 578T cells to GI50 for human MDA-MB-468 cells; assay type: functional
# [12] = Selectivity ratio of GI50 for human NCI-H226 cells to GI50 for human NCI-H23 cells; assay type: functional
# [13] = Selectivity ratio of GI50 for human OVCAR5 cells to GI50 for human OVCAR4 cells; assay type: functional
# [14] = Selectivity ratio of GI50 for human RXF 393 cells to GI50 for human CAKi1 cells; assay type: functional
# [15] = test system: UACC-257; assay: Antiproliferative activity against human UACC257 cells assessed as reduction in cell viability after 48 hrs by SRB assay; assay type: functional; details: UACC-257, 48 h, read-out: LC50 (the source's name)
# In short: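 NCI-60 five-dose testing at 100, 10, 1, 0.1 and 0.01 μM (log dilutions). After 48 h incubation, viability was read by sulforhodamine B staining. A time-zero cell control gave total growth per cell line. GI50, TGI and LC50 were calculated from % growth versus concentration curves.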
# [16] = test system: COLO 205; assay: Induction of cell cycle arrest in human COLO205 cells assessed as cell population at G0/G1 phase at 10 uM after 48 hrs by PI/RNase staining based flow cytometry (reference value: 63.8%); assay type: functional
# In short: (§2)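 COLO 205 cells grown at 37 °C, 5% CO2 in RPMI with 10% FBS and penicillin/streptomycin. Treated 48 h with 10 or 20 μM compound or DMSO vehicle. Cells trypsinized, fixed in ethanol 15 min on ice, stained with PI/RNase solution 40 min at 37 °C, then analysed by imaging cytometry. % cells per phase given as mean ± SD of three independent experiments.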
# [17] = test system: COLO 205; assay: Induction of cell cycle arrest in human COLO205 cells assessed as cell population at S phase at 10 uM after 48 hrs by PI/RNase staining based flow cytometry (reference value: 16.3%); assay type: functional; in short: as §2
# [18] = test system: COLO 205; assay: Induction of cell cycle arrest in human COLO205 cells assessed as cell population at G2/M phase at 10 uM after 48 hrs by PI/RNase staining based flow cytometry (reference value: 18.6%); assay type: functional; in short: as §2
# [19] = test system: COLO 205; assay: Induction of cell cycle arrest in human COLO205 cells assessed as cell population at G0/G1 phase at 20 uM after 48 hrs by PI/RNase staining based flow cytometry (reference value: 63.8%); assay type: functional; in short: as §2
# [20] = test system: COLO 205; assay: Induction of cell cycle arrest in human COLO205 cells assessed as cell population at S phase at 20 uM after 48 hrs by PI/RNase staining based flow cytometry (reference value: 16.3%); assay type: functional; in short: as §2
# [21] = test system: COLO 205; assay: Induction of cell cycle arrest in human COLO205 cells assessed as cell population at G2/M phase at 20 uM after 48 hrs by PI/RNase staining based flow cytometry (reference value: 18.6%); assay type: functional; in short: as §2
# [22] = test system: COLO 205; assay: Induction of mitochondrial dysfunction in human COLO205 cells assessed as reduction in mitochondrial membrane potential by measuring shift in red to green fluorescence after 48 hrs by JC-1 staining based inverted microscopic analysis; assay type: functional, cell-based
# In short: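 COLO 205 cells (5 × 10^5) grown on coverslips overnight, then treated 48 h with 10 or 20 μM compound or DMSO. Fresh medium with 4 μg/mL JC-1 added for 30 min at 37 °C. Cells washed twice and imaged immediately by inverted fluorescence microscopy (40× objective) at room temperature, scoring red aggregate vs green monomer fluorescence.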
# [23] = test system: COLO 205; assay: Induction of cell cycle arrest in human COLO205 cells assessed as increase in accumulation of cells at G2/M phase at 2 uM after 24 hrs by PI/RNase staining based flow cytometry (reference value: 18.6%); assay type: functional
# In short: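 Positive-control arm of the COLO 205 cell-cycle assay: nocodazole 2 μM for 24 h. Culture conditions as above (RPMI, 10% FBS, 37 °C, 5% CO2). Ethanol-fixed cells stained with PI/RNase 40 min at 37 °C and analysed by imaging cytometry for phase distribution. Three independent experiments.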
Structure (SMILES),GI50 [2],GI50 [4],growth at 10 µM [1],GI50 [7],further results
COC(=O)[C@]12CC[C@@H](C)[C@H](C)[C@H]1C1=CC[C@@H]3[C@@]4(C)CC(=O)[C@H](OC(=O)c5ccco5)[C@@]5(C)COC(=C45)C[C@@]3(C)[C@]1(C)CC2,2.3 µM,0.5 µM,27.2%,1.7 µM,TGI [3]: 3 µM; TGI [5]: 2.6 µM; TGI [6]: 3 µM; RatioGI50 [8]: >100; RatioGI50 [9]: >100; RatioGI50 [10]: >100; RatioGI50 [11]: >100; RatioGI50 [12]: >50; RatioGI50 [13]: >50; RatioGI50 [14]: >50; CC50 [15]: 50.1 µM; Activity [16]: 88.4%; Activity [17]: 3.8%; Activity [18]: 6.6%; Activity [19]: 89.1%; Activity [20]: 3.3%; Activity [21]: 6.2%; Activity [22]: Dose-dependent effect
COC(=O)[C@]12CC[C@@H](C)[C@H](C)[C@H]1C1=CC[C@@H]3[C@@]4(C)C=C(O)C(=O)C(C)=C4CC[C@@]3(C)[C@]1(C)CC2,12 µM,12 µM,31.7%,12 µM,–
COC(=O)[C@]12CC[C@@H](C)[C@H](C)[C@H]1C1=CC[C@@H]3[C@@]4(C)C=C(O)C(=O)[C@@]5(C)COC(=C54)C[C@@]3(C)[C@]1(C)CC2,8.9 µM,8.9 µM,-58.9%,8.9 µM,–
COC(=O)Nc1nc2cc(C(=O)c3cccs3)ccc2[nH]1,–,–,–,–,Activity [23]: Active
COC(=O)[C@]12CC[C@@H](C)[C@H](C)[C@H]1C1=CC[C@@H]3[C@@]4(C)C[C@@H](OC(=O)/C=C/c5ccccc5)[C@H](O)[C@@](C)(CO)[C@@H]4[C@H](O)C[C@@]3(C)[C@]1(C)CC2,2.4 µM,2.4 µM,-4.8%,2.4 µM,–
COC(=O)[C@]12CC[C@@H](C)[C@H](C)[C@H]1C1=CC[C@@H]3[C@@]4(C)C[C@@H](O)[C@H](O)[C@@]5(C)COC(=C45)C[C@@]3(C)[C@]1(C)CC2,–,–,85.8%,–,–
COC(=O)[C@]12CC[C@@H](C)[C@H](C)[C@H]1C1=CC[C@@H]3[C@@]4(C)C[C@@H](OC(C)=O)[C@H](OC(C)=O)[C@@](C)(COC(C)=O)[C@@H]4[C@H](O)C[C@@]3(C)[C@]1(C)CC2,1.7 µM,1.7 µM,8%,1.7 µM,–
COC(=O)[C@]12CC[C@@H](C)[C@H](C)[C@H]1C1=CC[C@@H]3[C@@]4(C)CC(=O)[C@H](OC(=O)/C=C/c5ccccc5)[C@@]5(C)COC(=C45)C[C@@]3(C)[C@]1(C)CC2,–,–,78.2%,–,–
COC(=O)[C@]12CC[C@@H](C)[C@H](C)[C@H]1C1=CC(=O)[C@@H]3[C@@]4(C)C[C@@H](O)[C@H](O)[C@@]5(C)COC(=C45)C[C@@]3(C)[C@]1(C)CC2,–,–,51.5%,–,–
COC(=O)[C@]12CC[C@@H](C)[C@H](C)[C@H]1C1=CC[C@@H]3[C@@]4(C)C=C(O)C(=O)C(C)=C4C(=O)C[C@@]3(C)[C@]1(C)CC2,–,–,67.8%,–,–
C[C@H]1[C@H](C)CC[C@]2(C(=O)O)CC[C@]3(C)C(=CC[C@@H]4[C@@]5(C)C[C@@H](O)[C@H](O)[C@@](C)(CO)[C@@H]5[C@H](O)C[C@]43C)[C@H]12 [MADECASSIC ACID],–,–,99.2%,–,–
COC(=O)[C@]12CC[C@@H](C)[C@H](C)[C@H]1C1=CC(=O)[C@@H]3[C@@]4(C)C[C@@H](OC(C)=O)[C@H](OC(C)=O)[C@@](C)(COC(C)=O)[C@@H]4C(=O)C[C@@]3(C)[C@]1(C)CC2,–,–,45.8%,–,–

# Now from value to molecule, other results behind:
GI50 [2],GI50 [4],Structure (SMILES),growth at 10 µM [1],GI50 [7],further results
10 µM,10 µM,COC(=O)[C@]12CC[C@@H](C)[C@H](C)[C@H]1C1=CC[C@@H]3[C@@]4(C)CC(=O)[C@H](O)[C@@](C)(CO)[C@@H]4C(=O)C[C@@]3(C)[C@]1(C)CC2,-22.4%,10 µM,–
11 µM,11 µM,COC(=O)[C@]12CC[C@@H](C)[C@H](C)[C@H]1C1=CC[C@@H]3[C@@]4(C)C[C@@H](OC(C)=O)[C@H](O)[C@@](C)(CO)[C@@H]4[C@H](O)C[C@@]3(C)[C@]1(C)CC2,-79.2%,11 µM,–
2.3 µM,2.3 µM,COC(=O)[C@]12CC[C@@H](C)[C@H](C)[C@H]1C1=CC[C@@H]3[C@@]4(C)C[C@@H](OC(=O)c5ccco5)[C@H](O)[C@@](C)(CO)[C@@H]4[C@H](O)C[C@@]3(C)[C@]1(C)CC2,-83%,2.3 µM,–
4.9 µM,4.9 µM,COC(=O)[C@]12CC[C@@H](C)[C@H](C)[C@H]1C1=CC[C@@H]3[C@@](C)(CC#N)C4=C(C[C@@]3(C)[C@]1(C)CC2)OC[C@]4(C)C=O,-18.1%,4.9 µM,–
6.6 µM,6.6 µM,COC(=O)[C@]12CC[C@@H](C)[C@H](C)[C@H]1C1=CC[C@@H]3[C@@]4(C)C/C(=N\O)[C@H](O)[C@@]5(C)COC(=C45)C[C@@]3(C)[C@]1(C)CC2,-76.9%,6.6 µM,–
18.2 µM,18.2 µM,COC(=O)[C@]12CC[C@@H](C)[C@H](C)[C@H]1C1=CC[C@@H]3[C@@]4(C)CC(=O)[C@H](O)[C@@]5(C)COC(=C45)C[C@@]3(C)[C@]1(C)CC2,-62.9%,18.2 µM,–
12.9 µM,12.9 µM,COC(=O)[C@]12CC[C@@H](C)[C@H](C)[C@H]1C1=CC[C@@H]3[C@@]4(C)C[C@@H](O)[C@H](O)[C@@](C)(CO)[C@@H]4[C@H](O)C[C@@]3(C)[C@]1(C)CC2,-54.1%,12.9 µM,–
17 µM,17 µM,COC(=O)[C@]12CC[C@@H](C)[C@H](C)[C@H]1C1=CC[C@@H]3[C@@]4(C)C[C@@H](O)[C@H](O)[C@@](C)(CO)C4=CC[C@@]3(C)[C@]1(C)CC2,-55.4%,17 µM,–
